# According to ChEMBL document CHEMBL1148000, “Naphthyl piperazines with dual activity as 5-HT1D antagonists and 5-HT reuptake inhibitors” (Bioorg Med Chem Lett, 2007):
# Activity calls are given as the source filed them. The rule behind the calls is not given here.
# What was measured:
# Hypothalamus = assay: Increase in extracellular 5HT level in guinea pig hypothalamus at 10 mg/kg, po after 3 hrs; type: functional, organism-based; set-up: dose 10 mg/kg; conditions: Cavia porcellus
# Procedure, shortened: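 Microdialysis was done in the hypothalamus of freely moving guinea pigs. Dosing was 10 mg/kg po. Extracellular 5-HT is expressed as a percentage of a pre-injection control period, assessed over 3 h post-dose, as means + SEM.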
# [1] = biological target: T1, 5-hydroxytryptamine receptor 1D (Homo sapiens, UniProt P28221); assay: Displacement of [3H]GR-125743 from human 5HT1D expressed in LM(tk-) cells; type: cell-based
# Procedure, shortened: (§1)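 Human 5-HT1B or 5-HT1D receptors were cloned into L-M(tk-) cells, and membrane homogenates were prepared from these cells. Binding used [3H]-GR125743 as radioligand. Ki (nM) is the mean of runs in triplicate.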
# D(2) dopamine receptor = D(2) dopamine receptor (Rattus norvegicus, UniProt P61169); assay: Displacement of [3H]raclopride from dopamine D2 receptor in rat caudate membranes; type: cell membranes, Membrane
# Procedure, shortened: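 D2 binding was measured in rat caudate membranes with [3H]-raclopride. Ki (nM) is the mean of runs in triplicate.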
# [2] = biological target: Sodium-dependent serotonin transporter (Homo sapiens, UniProt P31645); assay: Displacement of [3H]citalopram from human 5HT transporter expressed in HEK293 cells; type: cell-based
# Procedure, shortened: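 Human serotonin transporter was expressed in HEK293 cells. Inhibition was measured as displacement of [3H]-citalopram. Ki (nM) is the mean of runs in triplicate.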
# [3] = biological target: T2, 5-hydroxytryptamine receptor 1A (Homo sapiens, UniProt P08908); assay: Displacement of [3H]8-OH-DPAT from human 5HT1A expressed in LM(tk-) cells; type: cell-based
# T2 sequence (P08908 whole entry): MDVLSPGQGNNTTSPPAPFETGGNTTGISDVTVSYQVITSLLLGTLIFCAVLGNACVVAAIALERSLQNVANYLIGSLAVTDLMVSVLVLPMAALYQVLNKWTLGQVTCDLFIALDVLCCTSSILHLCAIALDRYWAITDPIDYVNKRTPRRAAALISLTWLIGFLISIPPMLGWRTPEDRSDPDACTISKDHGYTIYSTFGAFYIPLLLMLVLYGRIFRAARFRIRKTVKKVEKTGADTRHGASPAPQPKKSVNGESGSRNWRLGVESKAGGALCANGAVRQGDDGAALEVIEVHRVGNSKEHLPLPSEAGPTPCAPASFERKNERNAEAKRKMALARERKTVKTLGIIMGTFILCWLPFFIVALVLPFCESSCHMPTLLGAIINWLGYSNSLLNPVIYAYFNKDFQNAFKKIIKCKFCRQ
# Procedure, shortened: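 Human 5-HT1A was cloned into L-M(tk-) cells, and membrane homogenates were prepared. Binding used [3H]-8-OH-DPAT as radioligand. Ki (nM) is the mean of runs in triplicate.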
# [4] = biological target: T3, Adrenergic receptor alpha-1 (Rattus norvegicus, UniProt P15823+P23944+P43140); assay: Displacement of [3H]prazosin from adrenergic alpha-1 receptor in rat cortical membranes; type: cell membranes, Membrane
# T3 sequence (P15823 whole entry): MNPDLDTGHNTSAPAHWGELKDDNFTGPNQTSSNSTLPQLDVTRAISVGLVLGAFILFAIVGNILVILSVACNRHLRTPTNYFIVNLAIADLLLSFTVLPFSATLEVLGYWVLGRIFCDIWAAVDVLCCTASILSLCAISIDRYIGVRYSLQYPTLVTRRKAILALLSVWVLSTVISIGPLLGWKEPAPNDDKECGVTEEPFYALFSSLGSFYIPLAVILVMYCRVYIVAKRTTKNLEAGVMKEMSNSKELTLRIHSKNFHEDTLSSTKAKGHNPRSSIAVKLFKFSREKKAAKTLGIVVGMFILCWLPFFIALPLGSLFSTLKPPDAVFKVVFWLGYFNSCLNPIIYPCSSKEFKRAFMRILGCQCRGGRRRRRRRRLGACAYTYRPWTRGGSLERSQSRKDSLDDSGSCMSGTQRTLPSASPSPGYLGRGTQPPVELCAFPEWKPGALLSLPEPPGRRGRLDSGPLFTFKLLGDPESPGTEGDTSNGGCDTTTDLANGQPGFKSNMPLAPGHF
# T3 sequence (P23944 whole entry): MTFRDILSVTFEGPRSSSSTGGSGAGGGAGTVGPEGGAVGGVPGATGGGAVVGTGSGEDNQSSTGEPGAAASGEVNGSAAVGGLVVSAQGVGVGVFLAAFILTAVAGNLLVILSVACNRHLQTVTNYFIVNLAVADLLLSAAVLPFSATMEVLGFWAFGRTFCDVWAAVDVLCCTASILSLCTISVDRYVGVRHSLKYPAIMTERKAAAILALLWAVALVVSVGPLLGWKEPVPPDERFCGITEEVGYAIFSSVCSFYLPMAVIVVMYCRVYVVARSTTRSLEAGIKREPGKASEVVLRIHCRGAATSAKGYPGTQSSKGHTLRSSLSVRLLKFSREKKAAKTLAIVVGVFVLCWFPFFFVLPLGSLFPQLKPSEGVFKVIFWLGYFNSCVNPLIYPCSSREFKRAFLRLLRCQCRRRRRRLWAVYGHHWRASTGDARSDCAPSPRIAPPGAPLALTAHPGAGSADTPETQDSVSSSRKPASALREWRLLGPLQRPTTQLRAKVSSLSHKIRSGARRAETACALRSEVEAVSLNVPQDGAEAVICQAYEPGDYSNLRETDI
# T3 sequence (P43140 whole entry): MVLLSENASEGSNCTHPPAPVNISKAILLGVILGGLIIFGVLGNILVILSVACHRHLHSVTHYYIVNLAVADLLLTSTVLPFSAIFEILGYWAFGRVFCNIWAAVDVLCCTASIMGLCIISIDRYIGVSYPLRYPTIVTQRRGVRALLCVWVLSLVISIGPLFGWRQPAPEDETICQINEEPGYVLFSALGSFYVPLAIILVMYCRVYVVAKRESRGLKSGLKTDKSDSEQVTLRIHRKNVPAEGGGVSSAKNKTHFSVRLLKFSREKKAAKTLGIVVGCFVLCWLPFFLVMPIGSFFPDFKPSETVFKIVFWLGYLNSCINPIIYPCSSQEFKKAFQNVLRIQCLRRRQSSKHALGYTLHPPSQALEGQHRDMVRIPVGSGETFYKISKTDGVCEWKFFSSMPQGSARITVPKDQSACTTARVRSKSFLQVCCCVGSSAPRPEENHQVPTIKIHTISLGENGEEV
# Procedure, shortened: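 Rat cortex membranes were used, with [3H]-prazosin as radioligand for α1 binding. Ki (nM) is the mean of runs in triplicate.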
# [5] = biological target: T1, 5-hydroxytryptamine receptor 1D; assay: Functional antagonism of 5-HT-stimulated GTP-gamma-[35S] binding to human 5HT1D expressed in LM(tk-) cells at 30 nM; set-up: scale not given: the % may be the effect or the level left
# [6] = biological target: 5-hydroxytryptamine receptor 1B (Homo sapiens, UniProt P28222); assay: Displacement of [3H]GR-125743 from human 5HT1B expressed in LM(tk-) cells; type: cell-based; procedure, shortened: as §1
# [7] = biological target: T1, 5-hydroxytryptamine receptor 1D; assay: Antagonist activity at human 5HT1D expressed in LM(tk-) cells by [35S]GTPgamma binding assay; type: functional, cell-based
# Procedure, shortened: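 5-HT dose–response curves for [35S]GTPγS binding were run in LM(tk-) cells stably expressing the human 5-HT1D receptor. Antagonism was read as the rightward shift of these curves. Results are given as KB or as % displacement at 30 nM.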
# Chain of Sodium-dependent serotonin transporter (P31645 whole entry): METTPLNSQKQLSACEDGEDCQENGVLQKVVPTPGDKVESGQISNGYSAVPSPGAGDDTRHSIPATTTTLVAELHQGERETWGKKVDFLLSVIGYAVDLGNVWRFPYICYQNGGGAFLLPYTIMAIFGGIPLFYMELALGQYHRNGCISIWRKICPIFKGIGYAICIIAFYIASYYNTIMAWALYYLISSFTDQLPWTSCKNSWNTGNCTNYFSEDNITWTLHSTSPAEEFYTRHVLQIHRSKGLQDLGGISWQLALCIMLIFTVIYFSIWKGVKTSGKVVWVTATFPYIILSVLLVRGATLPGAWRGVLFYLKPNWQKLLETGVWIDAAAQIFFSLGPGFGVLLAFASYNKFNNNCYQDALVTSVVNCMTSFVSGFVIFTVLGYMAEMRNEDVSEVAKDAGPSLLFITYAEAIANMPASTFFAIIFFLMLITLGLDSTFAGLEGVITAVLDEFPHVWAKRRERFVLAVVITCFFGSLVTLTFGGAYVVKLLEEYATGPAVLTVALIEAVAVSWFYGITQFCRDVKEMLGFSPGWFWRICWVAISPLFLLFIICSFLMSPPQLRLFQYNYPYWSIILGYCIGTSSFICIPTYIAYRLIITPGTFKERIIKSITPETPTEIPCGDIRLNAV
# Chain of 5-hydroxytryptamine receptor 1B (P28222 whole entry): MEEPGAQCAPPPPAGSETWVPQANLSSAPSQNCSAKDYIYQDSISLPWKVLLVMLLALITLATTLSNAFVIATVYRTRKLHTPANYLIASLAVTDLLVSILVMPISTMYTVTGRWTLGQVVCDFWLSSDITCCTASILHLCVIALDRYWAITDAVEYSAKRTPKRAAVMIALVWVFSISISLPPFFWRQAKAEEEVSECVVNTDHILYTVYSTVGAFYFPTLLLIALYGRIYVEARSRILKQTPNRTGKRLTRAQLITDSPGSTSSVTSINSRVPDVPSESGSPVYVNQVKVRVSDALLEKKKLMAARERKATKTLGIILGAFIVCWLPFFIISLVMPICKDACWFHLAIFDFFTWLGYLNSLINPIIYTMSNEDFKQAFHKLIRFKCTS
# T1 sequence (P28221 whole entry): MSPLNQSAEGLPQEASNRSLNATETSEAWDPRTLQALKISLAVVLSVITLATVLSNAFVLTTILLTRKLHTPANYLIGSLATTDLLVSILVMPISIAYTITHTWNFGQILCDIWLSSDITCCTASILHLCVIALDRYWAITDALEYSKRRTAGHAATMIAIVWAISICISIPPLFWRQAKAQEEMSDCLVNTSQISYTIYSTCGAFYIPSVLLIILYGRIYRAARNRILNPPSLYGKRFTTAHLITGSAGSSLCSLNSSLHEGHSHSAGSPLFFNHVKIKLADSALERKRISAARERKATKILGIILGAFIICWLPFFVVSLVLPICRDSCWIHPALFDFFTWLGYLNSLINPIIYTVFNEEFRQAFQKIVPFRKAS
# Chain of D(2) dopamine receptor (P61169 whole entry): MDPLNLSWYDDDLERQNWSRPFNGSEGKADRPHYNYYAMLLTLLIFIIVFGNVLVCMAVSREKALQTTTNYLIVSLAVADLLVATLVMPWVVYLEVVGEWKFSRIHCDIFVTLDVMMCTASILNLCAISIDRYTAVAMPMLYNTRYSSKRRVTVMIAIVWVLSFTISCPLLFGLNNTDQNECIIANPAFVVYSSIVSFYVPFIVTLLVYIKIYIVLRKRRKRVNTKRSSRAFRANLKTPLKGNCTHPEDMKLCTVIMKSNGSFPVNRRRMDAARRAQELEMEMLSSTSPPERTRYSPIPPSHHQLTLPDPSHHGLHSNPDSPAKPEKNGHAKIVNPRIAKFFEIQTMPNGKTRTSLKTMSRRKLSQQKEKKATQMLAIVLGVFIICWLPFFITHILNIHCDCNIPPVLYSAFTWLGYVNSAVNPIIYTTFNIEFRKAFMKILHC
Ki [1],Ki (D(2) dopamine receptor),Ki [2],Ki [3],Ki [4],Activity [5],Ki [6],Kb [7],SMILES,Activity (Hypothalamus)
0.9 nM,287 nM,2.2 nM,26 nM,353 nM,124%,21 nM,–,C[C@H]1CN(c2cccc3cc(C#N)ccc23)CCN1CC[C@@H]1OCCc2cc(C(N)=O)ccc21,Active
1 nM,88 nM,5.7 nM,16 nM,178 nM,101%,15 nM,–,N#Cc1ccc2c(N3CCN(CC[C@@H]4OCCc5cc(C(N)=O)ccc54)CC3)cccc2c1,–
67 nM,107 nM,8.8 nM,13 nM,43 nM,–,> 1000 nM,1.9 nM,C[C@H]1CN(c2cccc3cc(F)ccc23)CCN1CC[C@H]1OCc2cc(C(N)=O)ccc21,–
14 nM,26 nM,1.3 nM,13 nM,64 nM,–,114 nM,0.05 nM,C[C@H]1CN(c2cccc3cc(F)ccc23)CCN1CC[C@@H]1OCc2cc(C(N)=O)ccc21,–
88 nM,78 nM,7.4 nM,105 nM,74 nM,–,91 nM,11.1 nM,C[C@@H]1CN(c2cccc3cc(F)ccc23)CCN1CC[C@H]1OCCc2cc(C(N)=O)ccc21,–
1.8 nM,346 nM,1.3 nM,–,338 nM,–,88 nM,0.18 nM,C[C@H]1CN(c2cccc3cc(C#N)ccc23)CCN1CC[C@H]1OCc2cc(C(N)=O)ccc21,–
10 nM,704 nM,8.1 nM,–,96 nM,–,> 1000 nM,0.86 nM,NC(=O)c1ccc2c(c1)CCO[C@H]2CCN1CCN(c2ccc3cc(F)ccc3c2)CC1,–
7 nM,71 nM,3 nM,115 nM,80 nM,–,103 nM,0.01 nM,C[C@@H]1CN(c2cccc3cc(F)ccc23)CCN1CC[C@@H]1OCCc2cc(C(N)=O)ccc21,–
14 nM,1170 nM,2.1 nM,307 nM,91 nM,–,> 1000 nM,4.05 nM,C[C@H]1CN(c2ccc3cc(F)ccc3c2)CCN1CC[C@@H]1OCCc2cc(C(N)=O)ccc21,–
56 nM,4.7 nM,0.8 nM,–,16 nM,–,281 nM,0.01 nM,C[C@@H]1CN(c2cccc3cc(F)ccc23)CCN1CCC1OCCc2cc(C(N)=O)ccc21 (some centres undefined),–

SMILES,Ki [1],Ki (D(2) dopamine receptor),Ki [2],Ki [3],Ki [4],Activity [5],Ki [6],Kb [7],Activity (Hypothalamus)
NC(=O)c1ccc2c(c1)CCOC2CCN1CC=C(c2c[nH]c3cc(F)ccc23)CC1 (centres undefined),8 nM,42 nM,0.1 nM,–,0.7 nM,–,203 nM,4.3 nM,–
